Results taken from ChEMBL document CHEMBL5257059, “Pyridine-Based 1,2,4-Triazolo-Tethered Indole Conjugates Potentially Affecting TNKS and PI3K in Colorectal Cancer” (ACS Med Chem Lett, 2023).
Activity calls are given as the source filed them. The calls are words filed in the database; no cut-off is given here.

Key:
[1] = system: HT-29; test: Induction of mitochondrial ROS generation in human HT-29 cells at 1 uM by MitoSOX red dye based flow cytometry analysis; format: functional, cell-based
Summary of the method: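 Mitochondrial superoxide in HT-29 cells was read with the mitochondria-localizing MitoSOX Red probe after treatment at 1, 2 or 4 μM. Flow cytometry histograms were acquired on 10,000 cells, and results were expressed as mean fluorescence intensity. Versus control, significance was tested by one-way ANOVA with Tukey's post hoc test.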

[2] = system: HT-29; test: Inhibition of phosphorylated GSK-3beta protein expression in human HT-29 cells at 1 uM incubated for 72 hrs by Western blot analysis; format: functional, cell-based
[3] = system: HT-29; test: Inhibition of phosphorylated PI3K-p85 protein expression in human HT-29 cells at 1 uM incubated for 72 hrs by Western blot analysis; format: functional, cell-based
[4] = system: HT-29; test: Inhibition of beta-actin protein expression in human HT-29 cells at 4 uM incubated for 72 hrs by Western blot analysis; format: functional, cell-based
[5] = system: HT-29; test: Downregulation of TAB-182 protein expression in human HT-29 cells at 4 uM by immunostaining based confocal microscopic analysis; format: functional, cell-based
[6] = system: HT-29; test: Induction of cell cycle arrest in human HT-29 cells assessed as accumulation of cells at subG1 phase at 4 uM incubated for 24 hrs by RNase/PI staining based flow cytometry analysis (reference value: 1.798%); format: functional
[7] = system: HT-29; test: Induction of apoptosis in human HT29 cells assessed as increase in early apoptotic cells at 2 uM incubated for 24 hrs by annexin V/PI staining based flow cytometry analysis; format: functional, cell-based
Summary of the method: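 Annexin/PI double staining of HT-29 cells after 24 h exposure at 1, 2 or 4 μM. Flow cytometry gated early apoptotic, late apoptotic and necrotic populations, reported as % of cells. Comparison to untreated control used two-way ANOVA followed by Tukey's post hoc analysis.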

COc1ccc(-n2c(SCCc3c[nH]c4ccccc34)nnc2-c2ccncc2)cc1
Activity [1]: Active | inhibition [2]: Active | inhibition [3]: Active

COc1cccc(-n2c(SCCc3c[nH]c4ccccc34)nnc2-c2ccncc2)c1
inhibition [4]: Active | Activity [5]: Active | Activity [6]: 2.668%

Fc1ccccc1-n1c(SCCc2c[nH]c3ccccc23)nnc1-c1ccncc1
Activity [7]: Active
